Active and inactive are the calls of the source. No cut-off for these calls is given here.
Experiments:
[1] = target: DNA topoisomerase 2-alpha (Homo sapiens) (UniProt P11388); experiment: Inhibition of human topoisomerase 2-mediated relaxation of supercoiled PUC19 DNA at 20 to 50 uM uM after 20 mins using ethidium bromide staining by agarose gel electrophoresis
Method in brief: (§1)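 Native supercoiled pUC19 plasmid (350 ng) incubated with 4 units human topoisomerase II, with or without compound at several concentrations; etoposide run as reference. Relaxation/cleavage products separated by gel electrophoresis and scored for supercoiled, relaxed and broken DNA forms.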

Calf thymus DNA = experiment: Binding affinity to calf thymus DNA assessed as change in melting temperature; format: nucleic-acid assay; details: Bos taurus
HL-60 = experiment: Cytotoxicity against human HL60 cells; format: functional, cell-based
[2] = Cytotoxicity against human HL60/MX2 cells; format: functional, cell-based
[3] = target: DNA topoisomerase 2-alpha (Homo sapiens) (UniProt P11388); experiment: Inhibition of human topoisomerase 2-mediated relaxation of supercoiled PUC19 DNA at 1 to 100 uM uM after 20 mins using ethidium bromide staining by agarose gel electrophoresis; method in brief: as §1

DNA topoisomerase 2-alpha (Homo sapiens), sequence (P11388 whole entry): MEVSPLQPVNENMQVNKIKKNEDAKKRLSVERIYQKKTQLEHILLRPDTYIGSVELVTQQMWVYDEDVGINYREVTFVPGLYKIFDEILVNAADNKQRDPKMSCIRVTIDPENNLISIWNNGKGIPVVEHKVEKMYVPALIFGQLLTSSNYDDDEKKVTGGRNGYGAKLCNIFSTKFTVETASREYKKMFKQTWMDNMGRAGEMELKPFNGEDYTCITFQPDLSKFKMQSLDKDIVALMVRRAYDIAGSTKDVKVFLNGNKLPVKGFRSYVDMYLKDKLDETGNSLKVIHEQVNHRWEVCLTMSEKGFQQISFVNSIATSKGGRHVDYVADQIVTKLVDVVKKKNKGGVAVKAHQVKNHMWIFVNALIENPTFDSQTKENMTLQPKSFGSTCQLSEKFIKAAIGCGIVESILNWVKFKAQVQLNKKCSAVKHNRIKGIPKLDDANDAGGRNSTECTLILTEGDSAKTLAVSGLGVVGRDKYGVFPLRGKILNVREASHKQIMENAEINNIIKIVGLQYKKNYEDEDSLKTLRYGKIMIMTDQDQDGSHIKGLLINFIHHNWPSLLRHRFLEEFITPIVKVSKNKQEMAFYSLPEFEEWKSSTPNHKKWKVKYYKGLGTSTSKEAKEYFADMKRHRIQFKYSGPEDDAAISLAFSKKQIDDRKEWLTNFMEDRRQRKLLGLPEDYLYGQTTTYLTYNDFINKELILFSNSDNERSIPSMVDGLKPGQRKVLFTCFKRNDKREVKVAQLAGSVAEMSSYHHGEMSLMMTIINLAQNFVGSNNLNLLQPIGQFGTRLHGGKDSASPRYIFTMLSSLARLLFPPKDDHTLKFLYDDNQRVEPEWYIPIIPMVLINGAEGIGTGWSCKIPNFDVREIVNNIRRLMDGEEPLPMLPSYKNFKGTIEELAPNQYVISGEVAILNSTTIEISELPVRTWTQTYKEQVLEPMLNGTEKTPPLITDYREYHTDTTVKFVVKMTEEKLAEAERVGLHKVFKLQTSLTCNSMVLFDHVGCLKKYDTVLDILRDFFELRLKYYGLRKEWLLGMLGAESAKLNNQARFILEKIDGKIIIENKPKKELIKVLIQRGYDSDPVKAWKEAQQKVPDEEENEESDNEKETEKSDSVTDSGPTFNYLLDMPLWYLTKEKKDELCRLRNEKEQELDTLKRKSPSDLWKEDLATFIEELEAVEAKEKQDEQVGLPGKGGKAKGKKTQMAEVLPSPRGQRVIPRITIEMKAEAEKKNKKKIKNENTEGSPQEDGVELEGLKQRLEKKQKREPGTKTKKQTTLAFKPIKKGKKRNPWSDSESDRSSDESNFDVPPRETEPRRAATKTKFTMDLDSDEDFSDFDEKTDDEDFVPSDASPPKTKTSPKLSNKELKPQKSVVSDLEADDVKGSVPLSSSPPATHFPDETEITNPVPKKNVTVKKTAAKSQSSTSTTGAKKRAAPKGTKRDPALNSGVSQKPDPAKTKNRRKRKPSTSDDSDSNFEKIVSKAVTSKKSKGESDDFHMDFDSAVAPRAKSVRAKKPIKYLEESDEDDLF

Compound | inhibition [1] | other results
O=C1OCc2cc3c([nH]c4ccccc43)c(-c3ccc4c(c3)OCO4)c21 | inactive | 
COc1ccc(-c2c3c(cc4c2[nH]c2ccccc24)COC3=O)cc1 | inactive | 
COc1cc(-c2c3c(cc4c2[nH]c2ccccc24)COC3=O)cc(O)c1O | Active | Activity (Calf thymus DNA): inactive; IC50 (HL-60): 150 nM; IC50 [2]: 170 nM; inhibition [3]: Active

Now from value to compound, other results behind:

inhibition [1] | Compound | other results
inactive | COc1ccc(-c2c3c(cc4c2[nH]c2ccccc24)COC3=O)cc1OC | Activity (Calf thymus DNA): inactive
inactive | COc1cc(OC)cc(-c2c3c(cc4c2[nH]c2ccccc24)COC3=O)c1 | 
inactive | COc1cc(-c2c3c(cc4c2[nH]c2ccccc24)COC3=O)cc(OC)c1OC | 
Active | COc1cc([C@@H]2c3cc4c(cc3[C@@H](O[C@@H]3O[C@@H]5CO[C@@H](C)O[C@H]5[C@H](O)[C@H]3O)[C@H]3COC(=O)[C@H]23)OCO4)cc(OC)c1O | 

From ChEMBL document CHEMBL1287657, “Synthesis and biological activities of new furo[3,4-b]carbazoles: potential topoisomerase II inhibitors” (Eur J Med Chem, 2010)
